Reference: ChEMBL document CHEMBL2062435, “Synthesis and in vitro antibacterial activity of gemifloxacin derivatives containing a substituted benzyloxime moiety” (2012)

Tests used:
Type in all cases: functional
Pseudomonas aeruginosa [1] = experiment: Antimicrobial activity against Pseudomonas aeruginosa 10-12 after 18-24 hrs by two-fold serial dilution method
Outline: (§1)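 Agar-medium twofold serial dilution against Gram-positive and Gram-negative strains; MIC taken as the lowest compound concentration giving complete inhibition of bacterial growth after incubation at 35 °C for 18-24 h.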

[2] = tested on: Staphylococcus epidermidis; experiment: Antimicrobial activity against extended spectrum beta-lactamases-producing methicillin-sensitive Staphylococcus epidermidis 10-11 after 18-24 hrs by two-fold serial dilution method; outline: as §1
Escherichia coli [3] = experiment: Antimicrobial activity against extended spectrum beta-lactamases-producing Escherichia coli 10-4 after 18-24 hrs by two-fold serial dilution method; outline: as §1
Klebsiella pneumoniae [4] = experiment: Antimicrobial activity against Klebsiella pneumoniae 10-4 after 18-24 hrs by two-fold serial dilution method; outline: as §1
Staphylococcus aureus [5] = experiment: Antimicrobial activity against extended spectrum beta-lactamases-producing methicillin-sensitive Staphylococcus aureus 10-14 after 18-24 hrs by two-fold serial dilution method; outline: as §1
Pseudomonas aeruginosa [6] = experiment: Antimicrobial activity against extended spectrum beta-lactamases-producing Pseudomonas aeruginosa 10-20 after 18-24 hrs by two-fold serial dilution method; outline: as §1
Pseudomonas aeruginosa [7] = experiment: Antimicrobial activity against extended spectrum beta-lactamases-producing Pseudomonas aeruginosa 10-9 after 18-24 hrs by two-fold serial dilution method; outline: as §1
Enterococcus faecalis [8] = experiment: Antimicrobial activity against Enterococcus faecalis 10-5 after 18-24 hrs by two-fold serial dilution method; outline: as §1
[9] = tested on: Staphylococcus epidermidis; experiment: Antimicrobial activity against extended spectrum beta-lactamases-producing methicillin-resistant Staphylococcus epidermidis 10-13 after 18-24 hrs by two-fold serial dilution method
Outline: (§2)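 Agar twofold serial dilution MIC against clinical isolates. MIC was taken as the lowest concentration giving complete inhibition of bacterial growth after incubation at 35 °C for 18-24 h.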

Klebsiella pneumoniae [10] = experiment: Antimicrobial activity against extended spectrum beta-lactamases-producing Klebsiella pneumoniae 10-1 after 18-24 hrs by two-fold serial dilution method; outline: as §1
Enterococcus faecalis [11] = experiment: Antimicrobial activity against Enterococcus faecalis 10-6 after 18-24 hrs by two-fold serial dilution method; outline: as §1
Klebsiella pneumoniae [12] = experiment: Antimicrobial activity against extended spectrum beta-lactamases-producing Klebsiella pneumoniae 10-3 after 18-24 hrs by two-fold serial dilution method; outline: as §1
Escherichia coli [13] = experiment: Antimicrobial activity against Escherichia coli 10-1 after 18-24 hrs by two-fold serial dilution method; outline: as §1
Klebsiella pneumoniae [14] = experiment: Antimicrobial activity against Klebsiella pneumoniae 10-2 after 18-24 hrs by two-fold serial dilution method; outline: as §1
Pseudomonas aeruginosa [15] = experiment: Antimicrobial activity against extended spectrum beta-lactamases-producing Pseudomonas aeruginosa 10-18 after 18-24 hrs by two-fold serial dilution method; outline: as §1
Pseudomonas aeruginosa [16] = experiment: Antimicrobial activity against extended spectrum beta-lactamases-producing Pseudomonas aeruginosa 10-15 after 18-24 hrs by two-fold serial dilution method; outline: as §1
[17] = tested on: Staphylococcus epidermidis; experiment: Antimicrobial activity against extended spectrum beta-lactamases-producing methicillin-resistant Staphylococcus epidermidis 10-10 after 18-24 hrs by two-fold serial dilution method; outline: as §2
Klebsiella pneumoniae [18] = experiment: Antimicrobial activity against extended spectrum beta-lactamases-producing Klebsiella pneumoniae 10-2 after 18-24 hrs by two-fold serial dilution method; outline: as §1
Enterococcus faecalis [19] = experiment: Antimicrobial activity against Enterococcus faecalis 10-7 after 18-24 hrs by two-fold serial dilution method; outline: as §1
Staphylococcus aureus [20] = experiment: Antimicrobial activity against extended spectrum beta-lactamases-producing methicillin-sensitive Staphylococcus aureus 10-13 after 18-24 hrs by two-fold serial dilution method; outline: as §1
Escherichia coli [21] = experiment: Antimicrobial activity against extended spectrum beta-lactamases-producing Escherichia coli 10-3 after 18-24 hrs by two-fold serial dilution method; outline: as §1
Escherichia coli [22] = experiment: Antimicrobial activity against Escherichia coli 10-2 after 18-24 hrs by two-fold serial dilution method; outline: as §1
Staphylococcus aureus [23] = experiment: Antimicrobial activity against Staphylococcus aureus ATCC […] after 18-24 hrs by two-fold serial dilution method; outline: as §1
Escherichia coli [24] = experiment: Antimicrobial activity against Escherichia coli 10-3 after 18-24 hrs by two-fold serial dilution method; outline: as §1
Staphylococcus aureus [25] = experiment: Antimicrobial activity against extended spectrum beta-lactamases-producing methicillin-resistant Staphylococcus aureus 10-15 after 18-24 hrs by two-fold serial dilution method; outline: as §2
Pseudomonas aeruginosa [26] = experiment: Antimicrobial activity against extended spectrum beta-lactamases-producing Pseudomonas aeruginosa 10-5 after 18-24 hrs by two-fold serial dilution method; outline: as §1
Streptococcus pneumoniae [27] = experiment: Antimicrobial activity against extended spectrum beta-lactamases-producing Streptococcus pneumoniae 10-1 after 18-24 hrs by two-fold serial dilution method; outline: as §1
Staphylococcus aureus [28] = experiment: Antimicrobial activity against extended spectrum beta-lactamases-producing methicillin-resistant Staphylococcus aureus 10-11 after 18-24 hrs by two-fold serial dilution method; outline: as §2
Klebsiella pneumoniae [29] = experiment: Antimicrobial activity against Klebsiella pneumoniae 10-3 after 18-24 hrs by two-fold serial dilution method; outline: as §1
Enterococcus faecium [30] = experiment: Antimicrobial activity against Enterococcus faecium 10-5 after 18-24 hrs by two-fold serial dilution method; outline: as §1
[31] = tested on: Staphylococcus epidermidis; experiment: Antimicrobial activity against extended spectrum beta-lactamases-producing methicillin-sensitive Staphylococcus epidermidis 10-15 after 18-24 hrs by two-fold serial dilution method; outline: as §1
Escherichia coli [32] = experiment: Antimicrobial activity against Escherichia coli ATCC 25922 after 18-24 hrs by two-fold serial dilution method; outline: as §1
[33] = tested on: Staphylococcus epidermidis; experiment: Antimicrobial activity against extended spectrum beta-lactamases-producing methicillin-sensitive Staphylococcus epidermidis 10-13 after 18-24 hrs by two-fold serial dilution method; outline: as §1
Escherichia coli [34] = experiment: Antimicrobial activity against extended spectrum beta-lactamases-producing Escherichia coli 10-2 after 18-24 hrs by two-fold serial dilution method; outline: as §1
Streptococcus pneumoniae [35] = experiment: Antimicrobial activity against extended spectrum beta-lactamases-producing Streptococcus pneumoniae 10-4 after 18-24 hrs by two-fold serial dilution method; outline: as §1
Enterococcus faecium [36] = experiment: Antimicrobial activity against Enterococcus faecium 10-9 after 18-24 hrs by two-fold serial dilution method; outline: as §1

COc1cccc(OC)c1CO/N=C1\CN(c2nc3c(cc2F)c(=O)c(C(=O)O)cn3C2CC2)CC1CN.CS(=O)(=O)O (racemic)
MIC (Pseudomonas aeruginosa [1]): 4 µg/mL
MIC [2]: 0.125 µg/mL
MIC (Escherichia coli [3]): 4 µg/mL
MIC (Klebsiella pneumoniae [4]): > 128 µg/mL
MIC (Staphylococcus aureus [5]): 0.125 µg/mL
MIC (Pseudomonas aeruginosa [6]): 2 µg/mL
MIC (Pseudomonas aeruginosa [7]): 4 µg/mL
MIC (Enterococcus faecalis [8]): 0.5 µg/mL
MIC [9]: 0.25 µg/mL
MIC (Klebsiella pneumoniae [10]): 64 µg/mL
MIC (Enterococcus faecalis [11]): 2 µg/mL
MIC (Klebsiella pneumoniae [12]): > 128 µg/mL
MIC (Escherichia coli [13]): > 128 µg/mL
MIC (Klebsiella pneumoniae [14]): > 128 µg/mL
MIC (Pseudomonas aeruginosa [15]): 8 µg/mL
MIC (Pseudomonas aeruginosa [16]): 4 µg/mL
MIC [17]: 0.25 µg/mL
MIC (Klebsiella pneumoniae [18]): 64 µg/mL
MIC (Enterococcus faecalis [19]): 1 µg/mL
MIC (Staphylococcus aureus [20]): 0.125 µg/mL
MIC (Escherichia coli [21]): 16 µg/mL
MIC (Escherichia coli [22]): 8 µg/mL
MIC (Staphylococcus aureus [23]): 0.03 µg/mL
MIC (Escherichia coli [24]): 8 µg/mL
MIC (Staphylococcus aureus [25]): 0.5 µg/mL
MIC (Pseudomonas aeruginosa [26]): 4 µg/mL
MIC (Streptococcus pneumoniae [27]): 0.125 µg/mL
MIC (Staphylococcus aureus [28]): 1 µg/mL
MIC (Klebsiella pneumoniae [29]): 8 µg/mL
MIC (Enterococcus faecium [30]): 8 µg/mL
MIC [31]: 0.5 µg/mL
MIC (Escherichia coli [32]): 0.25 µg/mL
MIC [33]: 2 µg/mL
MIC (Escherichia coli [34]): > 128 µg/mL
MIC (Streptococcus pneumoniae [35]): 0.25 µg/mL
MIC (Enterococcus faecium [36]): 8 µg/mL
